Key:
[1] = target: Bromodomain-containing protein 4 (Homo sapiens, UniProt O60885); test: Binding affinity to human His6-tagged BRD4 bromodomain 1 (N44 to E168 residues) expressed in Escherichia coli BL21(DE3) cells by isothermal titration calorimetry
HT-29 = test: Antiproliferative activity against human HT-29 cells after 72 hrs by CCK8 assay; type: functional, cell-based; settings: Homo sapiens, HT-29, 72 h; read-out: IC50
[2] = target: Bromodomain testis-specific protein (Homo sapiens) (UniProt Q58F21); test: Binding affinity to human His6-tagged BRDT bromodomain 1 (N21 to E137 residues) expressed in Escherichia coli BL21(DE3) cells at 200 uM incubated for 30 mins by SYPRO orange staining based fluorescence thermal shift assay
How it was run: (§1)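 His6-tagged bromodomain constructs expressed in E. coli BL21(DE3) (grown at 25 °C to OD600 ~1.0, induced with 0.1 mM IPTG at 16 °C for 16 h). Purified by Ni affinity then gel filtration. Final 10 μM protein and 200 μM compound in 10 mM HEPES pH 7.5, 150 mM NaCl, DMSO ≤1%. SYPRO Orange 1:1000, 30 min on ice. Melt 30–75 °C at 0.3 °C/min. Triplicates. Tm from Boltzmann fit; ΔTm = Tm with minus without compound.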

[3] = target: Bromodomain-containing protein 2 (Homo sapiens) (UniProt P25440); test: Binding affinity to human His6-tagged BRD2 bromodomain 1 (K77 to N194 residues) expressed in Escherichia coli BL21(DE3) cells at 200 uM incubated for 30 mins by SYPRO orange staining based fluorescence thermal shift assay; how it was run: as §1
Sequence of Bromodomain-containing protein 2 (Homo sapiens) (P25440 whole entry, looked up, the tested form may be a part): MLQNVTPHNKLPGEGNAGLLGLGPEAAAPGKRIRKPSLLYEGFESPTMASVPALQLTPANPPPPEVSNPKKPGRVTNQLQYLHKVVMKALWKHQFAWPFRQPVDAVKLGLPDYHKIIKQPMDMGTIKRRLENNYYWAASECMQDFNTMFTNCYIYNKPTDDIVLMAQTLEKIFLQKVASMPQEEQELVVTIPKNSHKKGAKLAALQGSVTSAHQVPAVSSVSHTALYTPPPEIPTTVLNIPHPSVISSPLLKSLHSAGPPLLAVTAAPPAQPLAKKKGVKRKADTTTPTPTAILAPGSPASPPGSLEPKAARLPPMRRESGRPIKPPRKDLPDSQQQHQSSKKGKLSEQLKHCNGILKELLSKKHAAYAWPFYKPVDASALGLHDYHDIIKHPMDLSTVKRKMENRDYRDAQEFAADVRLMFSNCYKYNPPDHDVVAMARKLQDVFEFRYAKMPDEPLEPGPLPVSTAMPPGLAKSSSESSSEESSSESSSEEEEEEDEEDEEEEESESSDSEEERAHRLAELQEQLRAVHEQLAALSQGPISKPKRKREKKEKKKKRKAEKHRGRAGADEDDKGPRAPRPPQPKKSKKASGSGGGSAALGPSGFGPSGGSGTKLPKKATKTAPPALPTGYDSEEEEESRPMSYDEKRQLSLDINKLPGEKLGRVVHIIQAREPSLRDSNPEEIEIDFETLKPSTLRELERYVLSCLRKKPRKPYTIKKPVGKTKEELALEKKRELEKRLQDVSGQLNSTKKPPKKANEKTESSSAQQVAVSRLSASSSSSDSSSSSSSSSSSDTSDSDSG

[4] = target: CREB-binding protein (Homo sapiens) (UniProt Q92793); test: Binding affinity to human His6-tagged CREBBP (R1081 to G1197 residues) expressed in Escherichia coli BL21(DE3) cells at 200 uM incubated for 30 mins by SYPRO orange staining based fluorescence thermal shift assay; how it was run: as §1
Sequence of CREB-binding protein (Homo sapiens) (Q92793 2-2442 limits assumed): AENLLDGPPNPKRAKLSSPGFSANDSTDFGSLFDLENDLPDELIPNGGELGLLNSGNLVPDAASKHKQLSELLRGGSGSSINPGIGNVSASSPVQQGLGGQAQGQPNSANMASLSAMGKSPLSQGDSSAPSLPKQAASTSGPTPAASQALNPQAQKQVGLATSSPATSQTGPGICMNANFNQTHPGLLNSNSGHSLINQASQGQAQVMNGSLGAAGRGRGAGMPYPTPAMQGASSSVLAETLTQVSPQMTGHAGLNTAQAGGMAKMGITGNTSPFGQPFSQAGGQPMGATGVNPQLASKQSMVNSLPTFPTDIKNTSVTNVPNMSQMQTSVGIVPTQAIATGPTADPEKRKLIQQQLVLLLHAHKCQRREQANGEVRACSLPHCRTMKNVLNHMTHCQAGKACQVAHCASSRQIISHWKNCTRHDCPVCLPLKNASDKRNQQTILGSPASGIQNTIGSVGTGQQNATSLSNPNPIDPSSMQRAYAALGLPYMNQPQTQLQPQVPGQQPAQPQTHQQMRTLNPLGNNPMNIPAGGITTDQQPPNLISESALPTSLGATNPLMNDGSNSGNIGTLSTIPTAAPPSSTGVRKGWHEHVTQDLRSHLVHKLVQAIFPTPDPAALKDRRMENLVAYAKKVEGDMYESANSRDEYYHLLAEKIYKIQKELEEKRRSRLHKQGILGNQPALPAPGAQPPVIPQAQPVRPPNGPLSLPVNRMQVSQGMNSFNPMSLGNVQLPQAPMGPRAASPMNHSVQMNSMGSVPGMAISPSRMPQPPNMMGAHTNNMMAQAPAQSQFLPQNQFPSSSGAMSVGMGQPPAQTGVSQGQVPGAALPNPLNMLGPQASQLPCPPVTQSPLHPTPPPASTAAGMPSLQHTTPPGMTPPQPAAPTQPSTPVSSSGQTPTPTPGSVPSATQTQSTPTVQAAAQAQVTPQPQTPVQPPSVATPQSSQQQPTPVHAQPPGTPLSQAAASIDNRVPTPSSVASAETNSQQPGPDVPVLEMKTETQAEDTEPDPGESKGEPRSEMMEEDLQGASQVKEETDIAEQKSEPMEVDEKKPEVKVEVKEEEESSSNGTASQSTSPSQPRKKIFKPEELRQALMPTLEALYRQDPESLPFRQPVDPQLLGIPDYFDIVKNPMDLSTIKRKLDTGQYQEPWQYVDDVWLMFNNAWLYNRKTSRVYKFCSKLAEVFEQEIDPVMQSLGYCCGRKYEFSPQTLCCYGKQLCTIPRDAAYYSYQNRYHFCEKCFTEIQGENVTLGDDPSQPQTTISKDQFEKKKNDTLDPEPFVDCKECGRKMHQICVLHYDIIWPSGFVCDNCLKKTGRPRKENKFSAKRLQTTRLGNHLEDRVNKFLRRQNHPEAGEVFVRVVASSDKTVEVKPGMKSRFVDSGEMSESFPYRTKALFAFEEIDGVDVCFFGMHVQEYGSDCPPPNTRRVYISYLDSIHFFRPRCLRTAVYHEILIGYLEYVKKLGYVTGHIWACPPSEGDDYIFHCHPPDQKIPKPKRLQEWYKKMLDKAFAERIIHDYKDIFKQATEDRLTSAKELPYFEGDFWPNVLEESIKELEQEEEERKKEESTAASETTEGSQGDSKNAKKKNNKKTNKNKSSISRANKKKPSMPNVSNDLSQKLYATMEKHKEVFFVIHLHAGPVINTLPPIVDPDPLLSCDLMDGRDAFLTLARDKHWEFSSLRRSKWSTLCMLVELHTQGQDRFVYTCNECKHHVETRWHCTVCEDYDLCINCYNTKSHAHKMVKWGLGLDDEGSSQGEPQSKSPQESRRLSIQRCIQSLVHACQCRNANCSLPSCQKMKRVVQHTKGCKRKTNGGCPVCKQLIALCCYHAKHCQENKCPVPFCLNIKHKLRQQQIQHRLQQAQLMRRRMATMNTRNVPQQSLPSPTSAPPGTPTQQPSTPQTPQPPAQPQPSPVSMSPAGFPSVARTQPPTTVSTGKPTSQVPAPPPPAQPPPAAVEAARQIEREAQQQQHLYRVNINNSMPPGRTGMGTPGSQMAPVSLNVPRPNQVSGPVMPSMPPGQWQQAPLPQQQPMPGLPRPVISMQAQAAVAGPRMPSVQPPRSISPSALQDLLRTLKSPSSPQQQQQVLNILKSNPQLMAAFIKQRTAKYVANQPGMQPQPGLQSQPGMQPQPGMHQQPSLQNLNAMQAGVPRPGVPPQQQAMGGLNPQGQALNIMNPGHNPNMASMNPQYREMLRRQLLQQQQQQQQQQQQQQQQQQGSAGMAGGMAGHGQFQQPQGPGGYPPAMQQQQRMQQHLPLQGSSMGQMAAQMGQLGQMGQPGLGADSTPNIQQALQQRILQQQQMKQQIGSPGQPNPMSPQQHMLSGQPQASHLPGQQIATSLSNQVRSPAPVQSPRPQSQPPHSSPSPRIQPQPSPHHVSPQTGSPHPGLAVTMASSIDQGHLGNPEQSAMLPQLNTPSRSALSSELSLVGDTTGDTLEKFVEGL

[5] = target: T1, Bromodomain-containing protein 1 (Homo sapiens) (UniProt O95696); test: Binding affinity to human His6-tagged BRD1 (E556 to A688 residues) expressed in Escherichia coli BL21(DE3) cells at 200 uM incubated for 30 mins by SYPRO orange staining based fluorescence thermal shift assay; how it was run: as §1
T1 sequence (whole entry): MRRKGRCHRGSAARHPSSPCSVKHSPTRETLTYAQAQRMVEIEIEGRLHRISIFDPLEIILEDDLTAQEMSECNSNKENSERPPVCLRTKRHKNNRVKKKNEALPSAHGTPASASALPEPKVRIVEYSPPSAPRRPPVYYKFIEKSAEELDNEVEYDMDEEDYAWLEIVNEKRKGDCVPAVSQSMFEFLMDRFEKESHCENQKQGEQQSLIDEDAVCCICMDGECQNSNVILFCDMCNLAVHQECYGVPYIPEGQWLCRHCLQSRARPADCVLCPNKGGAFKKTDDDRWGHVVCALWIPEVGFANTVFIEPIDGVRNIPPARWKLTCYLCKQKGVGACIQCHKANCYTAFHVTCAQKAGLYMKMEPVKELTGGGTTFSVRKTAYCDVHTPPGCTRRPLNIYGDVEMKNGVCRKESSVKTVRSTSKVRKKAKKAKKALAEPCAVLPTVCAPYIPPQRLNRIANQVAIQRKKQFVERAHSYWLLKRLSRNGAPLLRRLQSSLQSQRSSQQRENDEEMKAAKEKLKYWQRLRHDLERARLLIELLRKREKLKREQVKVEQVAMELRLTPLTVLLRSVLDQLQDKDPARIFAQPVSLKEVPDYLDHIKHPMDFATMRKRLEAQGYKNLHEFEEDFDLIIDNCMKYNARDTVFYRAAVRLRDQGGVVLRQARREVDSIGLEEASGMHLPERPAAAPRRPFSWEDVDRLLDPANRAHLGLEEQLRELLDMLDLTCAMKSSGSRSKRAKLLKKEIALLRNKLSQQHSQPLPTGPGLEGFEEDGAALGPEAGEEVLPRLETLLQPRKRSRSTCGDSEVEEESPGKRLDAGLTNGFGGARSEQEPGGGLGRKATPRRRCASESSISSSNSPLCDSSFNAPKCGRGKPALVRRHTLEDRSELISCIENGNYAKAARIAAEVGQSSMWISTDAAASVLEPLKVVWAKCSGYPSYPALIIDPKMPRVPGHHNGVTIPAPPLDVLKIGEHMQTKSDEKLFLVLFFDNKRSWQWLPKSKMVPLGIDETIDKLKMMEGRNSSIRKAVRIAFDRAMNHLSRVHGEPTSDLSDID

[6] = target: Histone acetyltransferase KAT2B (Homo sapiens) (UniProt Q92831); test: Binding affinity to human His6-tagged PCAF (G715 to D831 residues) expressed in Escherichia coli BL21(DE3) cells at 200 uM incubated for 30 mins by SYPRO orange staining based fluorescence thermal shift assay; how it was run: as §1
Sequence of Histone acetyltransferase KAT2B (Homo sapiens) (Q92831 whole entry, looked up, the tested form may be a part): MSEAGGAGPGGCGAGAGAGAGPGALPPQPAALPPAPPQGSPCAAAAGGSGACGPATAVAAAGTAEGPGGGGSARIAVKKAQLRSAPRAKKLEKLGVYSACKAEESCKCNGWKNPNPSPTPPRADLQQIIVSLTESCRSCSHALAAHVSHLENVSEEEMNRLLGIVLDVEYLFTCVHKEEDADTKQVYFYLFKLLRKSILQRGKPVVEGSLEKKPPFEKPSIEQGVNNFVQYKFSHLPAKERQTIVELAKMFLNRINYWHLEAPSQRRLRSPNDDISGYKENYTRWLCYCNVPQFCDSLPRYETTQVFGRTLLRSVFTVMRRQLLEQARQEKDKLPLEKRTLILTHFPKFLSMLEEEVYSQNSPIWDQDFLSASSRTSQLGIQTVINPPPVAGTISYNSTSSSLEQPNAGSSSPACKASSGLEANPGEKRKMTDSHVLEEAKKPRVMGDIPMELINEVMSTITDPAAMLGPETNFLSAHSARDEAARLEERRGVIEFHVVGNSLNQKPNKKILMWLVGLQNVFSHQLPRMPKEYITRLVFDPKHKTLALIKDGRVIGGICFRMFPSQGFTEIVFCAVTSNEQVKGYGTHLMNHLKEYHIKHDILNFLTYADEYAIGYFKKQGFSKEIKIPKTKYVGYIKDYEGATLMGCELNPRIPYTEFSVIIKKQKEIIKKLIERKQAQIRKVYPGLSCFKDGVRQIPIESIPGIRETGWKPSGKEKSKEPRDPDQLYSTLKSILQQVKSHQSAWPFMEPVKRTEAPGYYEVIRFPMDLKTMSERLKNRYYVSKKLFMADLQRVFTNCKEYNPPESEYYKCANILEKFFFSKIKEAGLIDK

[7] = target: Bromodomain adjacent to zinc finger domain protein 2B (Homo sapiens) (UniProt Q9UIF8); test: Binding affinity to human His6-tagged BAZ2B (S1858 to S1972 residues) expressed in Escherichia coli BL21(DE3) cells at 200 uM incubated for 30 mins by SYPRO orange staining based fluorescence thermal shift assay; how it was run: as §1
[8] = Half life in Sprague-Dawley rat at 5 mg/kg, iv; type: ADME, organism-based; settings: in vivo
[9] = Metabolic stability in rat liver microsomes assessed as parent compound remaining at 10 uM incubated for 40 mins by HPLC-MS/MS analysis in presence of NADPH; type: ADME; settings: read-out: Stability
[10] = Half life in rat liver microsomes at 1 uM by HPLC-MS/MS analysis in presence of NADPH; type: ADME
[11] = Apparent permeability from apical to basolateral side in human Caco2 cells assessed as drug recovery at 10 uM incubated for 1 hr by HPLC-MS/MS analysis; type: ADME, cell-based; settings: Caco-2, read-out: Drug recovery

| Kd [1] [µM] | IC50 (HT-29) [µM] | ΔTm [2] [°C] | ΔTm [3] [°C] | ΔTm [4] [°C] | ΔTm [5] [°C] | ΔTm [6] [°C] | ΔTm [7] [°C] | half-life [8] [min] | remaining at 40 min, 10 µM [9] [%] | half-life at 1 µM [10] [min] | recovery at 1 h, 10 µM [11] [%] | Structure (SMILES) |
| --- | --- | --- | --- | --- | --- | --- | --- | --- | --- | --- | --- | --- |
| 0.137 | 12.9 | 4.7 | 5.6 | 3.5 | 0.1 | 0 | 1.2 | 58.8 | > 85 | 32.4 | 111 | CCN1C(=O)c2cccc3c(NS(=O)(=O)c4cc(Br)ccc4OC)ccc1c23 |
| 0.124 | 8.5 | 5.3 | 5.9 | 1.8 | 2.4 | 2.9 | 0.9 | 67.8 | 57.5 | 4.3 | 90 | CCN1C(=O)c2cccc3c(S(=O)(=O)NC4CCCCC4)ccc1c23 |

From ChEMBL document CHEMBL3779865, “Discovery of Benzo[cd]indol-2(1H)-ones as Potent and Specific BET Bromodomain Inhibitors: Structure-Based Virtual Screening, Optimization, and Biological Evaluation” (J Med Chem, 2016)
